Laboratory results published in ChEMBL document CHEMBL4706762, “Massively Parallel Optimization of the Linker Domain in Small Molecule Dimers Targeting a Toxic r(CUG) Repeat Expansion” (ACS Med Chem Lett, 2021).
Calls of active or inactive are those of the source. The rule behind the calls is not given here.

Columns and labels:
r(CUG) repeat expansion [1] = experiment: Binding affinity to r(CUG)exp RNA repeat in DM1-patient derived myotubes assessed as improvement in MBNL1 exon 5 splicing defect at 1 uM measured after 48 hrs by RT-qPCR analysis relative to control; details: Homo sapiens, Myotube
Outline: (§1)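 DM1 patient-derived myotubes (1300 r(CUG) repeats) treated 48 h, then MBNL1 exon 5 splicing rescue measured. Single-dose screens at 5 μM or 1 μM, where 1 μM was used if 5 μM altered morphology, n = 3. Dose–response also run, n = 6. SD shown; one-way ANOVA.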

[2] = Cytotoxicity against DM1-patient derived myotubes assessed as change in cellular morphology at 1 uM measured after 48 hrs; details: human, myotube
Outline: (§2)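 Cell morphology of DM1 patient-derived myotubes inspected during 48 h splicing treatment at 5 μM; agents altering morphology were re-tested at 1 μM.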

[3] = Cytotoxicity against DM1-patient derived myotubes assessed as change in cellular morphology at 5 uM measured after 48 hrs; details: human, myotube; outline: as §2
r(CUG) repeat expansion [4] = experiment: Binding affinity to r(CUG)exp RNA repeat in DM1-patient derived myotubes assessed as improvement in MBNL1 exon 5 splicing defect at 0.2 uM measured after 48 hrs by RT-qPCR analysis relative to control; details: Homo sapiens, Myotube; outline: as §1
[5] = Drug localization in nucleus of DM1-patient derived myotubes at 5 uM measured after 24 hrs by live-cell fluorescence microscopy; format: ADME, subcellular; details: human, myotube
Outline: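 DM1 patient myotubes bearing 1300 r(CUG) repeats given 5 μM agent; subcellular localization followed via intrinsic fluorescence of the H RNA-binding modules.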

r(CUG) repeat expansion [6] = experiment: Binding affinity to r(CUG)exp RNA repeat in DM1-patient derived myotubes assessed as improvement in MBNL1 exon 5 splicing defect measured after 48 hrs by RT-qPCR analysis; format: tissue-based; details: Homo sapiens, Myotube, dose 0.04-1 µM
r(CUG) repeat expansion [7] = experiment: Binding affinity to 5'-biotinylated r(CUG)12 RNA repeat (unknown origin) assessed as disruption of r(CUG)12-His-tagged MBNL1 complex formation preincubated for 15 mins followed by MBNL1 addition and measured after 15 mins by TR-FRET assay; format: nucleic-acid assay
r(CUG) repeat expansion [8] = experiment: Binding affinity to r(CUG)12 RNA repeat (unknown origin) measured after 10 mins by fluorescence assay; format: nucleic-acid assay
r(CUG) repeat expansion [9] = experiment: Binding affinity to r(CUG)exp RNA repeat in DM1-patient derived myotubes assessed as improvement in MBNL1 exon 5 splicing defect at 5 uM measured after 48 hrs by RT-qPCR analysis relative to control; details: Homo sapiens, Myotube; outline: as §1

SMILES	Drug uptake [5]	Activity [3]	other results
COc1ccc(CN(CC(=O)N(CCCNC(=O)CCCOc2cccc(-c3nc4ccc(-c5nc6cc(N7CCN(C)CC7)ccc6[nH]5)cc4[nH]3)c2)CC(N)=O)C(=O)CN(Cc2cccnc2)C(=O)CN(C(=O)CN(C)C(=O)CCCOc2cccc(-c3nc4ccc(-c5nc6cc(N7CCN(C)CC7)ccc6[nH]5)cc4[nH]3)c2)C2CC2)cc1	Active	Toxic	Activity (r(CUG) repeat expansion [1]): Active; Activity [2]: Non-Toxic; Activity (r(CUG) repeat expansion [4]): 2%; Activity (r(CUG) repeat expansion [6]): Dose-dependent effect
CCCN(CC(=O)N(CCCNC(=O)CCCOc1cccc(-c2nc3ccc(-c4nc5cc(N6CCN(C)CC6)ccc5[nH]4)cc3[nH]2)c1)CC(N)=O)C(=O)CN(CCO)C(=O)CN(CCN)C(=O)CN(CCN1CCOCC1)C(=O)CCCOc1cccc(-c2nc3ccc(-c4nc5cc(N6CCN(C)CC6)ccc5[nH]4)cc3[nH]2)c1	Active	Non-Toxic	
COCCN(CC(=O)N(CCCNC(=O)CCCOc1cccc(-c2nc3ccc(-c4nc5cc(N6CCN(C)CC6)ccc5[nH]4)cc3[nH]2)c1)CC(N)=O)C(=O)CN(CCN)C(=O)CN(Cc1ccc(OC)cc1)C(=O)CN(CCN)C(=O)CCCOc1cccc(-c2nc3ccc(-c4nc5cc(N6CCN(C)CC6)ccc5[nH]4)cc3[nH]2)c1	Active	Non-Toxic	
CCCN(CC(=O)N(CCC)CC(=O)N(CCC)CC(=O)N(CCC)CC(=O)N(CC(N)=O)Cc1cn(CCCNC(=O)CCCOc2ccc(-c3nc4ccc(-c5nc6cc(N7CCN(C)CC7)ccc6[nH]5)cc4[nH]3)cc2)nn1)C(=O)CNCc1cn(CCCNC(=O)CCCOc2cccc(-c3nc4ccc(-c5nc6cc(N7CCN(C)CC7)ccc6[nH]5)cc4[nH]3)c2)nn1	Active		Activity (r(CUG) repeat expansion [1]): inactive; IC50 (r(CUG) repeat expansion [7]): 32.2 µM; EC50 (r(CUG) repeat expansion [8]): 1.14 µM; Activity (r(CUG) repeat expansion [9]): 30%

More lines, main results first:

Drug uptake [5]	SMILES	Activity [3]	other results
Active	CNCCCCN(CC(=O)N(CC(=O)N(CCCNC(=O)CCCOc1cccc(-c2nc3ccc(-c4nc5cc(N6CCN(C)CC6)ccc5[nH]4)cc3[nH]2)c1)CC(N)=O)C1CC1)C(=O)CN(CCOC)C(=O)CN(CCO)C(=O)CCCOc1cccc(-c2nc3ccc(-c4nc5cc(N6CCN(C)CC6)ccc5[nH]4)cc3[nH]2)c1	Non-Toxic	
Active	CNCCCCN(CC(=O)N(CCN)CC(=O)N(CCCNC(=O)CCCOc1cccc(-c2nc3ccc(-c4nc5cc(N6CCN(C)CC6)ccc5[nH]4)cc3[nH]2)c1)CC(N)=O)C(=O)CN(Cc1ccccc1)C(=O)CN(C)C(=O)CCCOc1cccc(-c2nc3ccc(-c4nc5cc(N6CCN(C)CC6)ccc5[nH]4)cc3[nH]2)c1	Non-Toxic	
Active	CNCCCCN(CC(=O)N(CC(=O)N(CC(=O)N(CCO)CC(=O)N(CCCNC(=O)CCCOc1cccc(-c2nc3ccc(-c4nc5cc(N6CCN(C)CC6)ccc5[nH]4)cc3[nH]2)c1)CC(N)=O)C1CCCCC1)Cc1cccnc1)C(=O)CCCOc1cccc(-c2nc3ccc(-c4nc5cc(N6CCN(C)CC6)ccc5[nH]4)cc3[nH]2)c1	Non-Toxic	
